This passage reports ED50 and MIC results from ChEMBL document CHEMBL1122708, “Preparation and antibacterial activities of new 1,2,3-diazaborine derivatives and analogues” (1984).

The subject of assay [1] is Escherichia coli. Kind of assay: Antibacterial activity againist Escherichia coli 120 infected NMRI mice after peroral administration. It is filed as functional. The following applies: po. In short, it runs like this: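 ED50 in NMRI mice infected intraperitoneally with E. coli 120; compound given orally immediately and 5 h after infection.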
The test system of a further assay is Salmonella typhimurium. Kind of assay: Minimum inhibitory concentration of compound against Salmonella Typhimurium delta 119. The following applies: Salmonella enterica. The format is functional, Salmonella enterica subsp. enterica serovar Typhimurium.
Assay [2] relates to Escherichia coli. Description: Minimum inhibitory concentration of compound against Escherichia coli delta 120. The format is functional.
For a further assay, the system named is Proteus mirabilis. Description: Minimum inhibitory concentration against Proteus mirabilis delta 89. It is filed as functional.
The subject of the next assay is Klebsiella aerogenes. Description: Minimum inhibitory concentration of compound against Enterobacter aerogenes delta 220. The format is functional.
The subject of another assay is Klebsiella pneumoniae. Description: Minimum inhibitory concentration of compound against Klebsiella pneumoniae delta 217. The format is functional.
Assay [3] concerns Neisseria gonorrhoeae. Kind of assay: Minimum inhibitory concentration of compound against Neisseria gonorrhoeae AS 7720. The format is functional. In short, it runs like this: (§1)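 Agar dilution on Kellogg agar, 10⁶ colony forming units, incubated 20 h at 36 °C in 5% CO₂; MIC is the lowest concentration giving no visible growth.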
In assay [4] the test system is Neisseria gonorrhoeae. Description: Minimum inhibitory concentration of compound against Neisseria gonorrhoeae W2. It is filed as functional. An outline of the steps: as §1

Molecules are shown by their SMILES. In brackets after ≈: the same amount, converted by molar mass.

As a reminder, the ED50 is the dose at which the effect has come halfway, by size or by number of responders. The term MIC denotes the lowest concentration that inhibits growth of the organism. Read a high MIC as a less susceptible organism. As to `Cc1ccc(S(=O)(=O)N2N=C(c3ccccc3)c3ccccc3B2O)cc1`, the median effective dose (ED50) in the assay with Escherichia coli [1] is more than 300 mg/kg. The MIC in the assay with Salmonella typhimurium and against Escherichia coli [2] was more than 50 µg/mL in each case.
Turning to `Cc1ccc(S(=O)(=O)N2N=Cc3ccc(C(=O)O)cc3B2O)cc1`, the minimal inhibitory concentration (MIC) with Salmonella typhimurium and with Escherichia coli [2] was more than 50 µg/mL in each case.
For the molecule `Cc1ccc(S(=O)(=O)N2N=Cc3c(Cl)cc(Cl)cc3B2O)cc1`, the ED50 in the assay with Escherichia coli [1] is more than 100 mg/kg. Besides, the MIC with Salmonella typhimurium and in the assay on Escherichia coli [2] was more than 50 µg/mL throughout.
On to `Cc1ccc(S(=O)(=O)N2N=Cc3c(C)ccc(C)c3B2O)cc1`, for which the ED50 in the assay with Escherichia coli [1] was more than 600 mg/kg. Also, the MIC in the assay with Proteus mirabilis, with Klebsiella aerogenes, in the assay on Salmonella typhimurium, against Escherichia coli [2] and in the assay on Klebsiella pneumoniae was more than 50 µg/mL each time.
In the assay with Escherichia coli [1], `O=S(=O)(c1cc(Cl)c(Cl)cc1Cl)N1N=Cc2c(F)cccc2B1O` showed an ED50 of more than 300 mg/kg. Also, the minimum inhibitory concentration (MIC) against Proteus mirabilis was 25 µg/mL (≈ 61.4 µM); against Klebsiella aerogenes it was more than 50 µg/mL; in the assay on Salmonella typhimurium, more than 50 µg/mL; against Escherichia coli [2], more than 50 µg/mL; with Klebsiella pneumoniae it was more than 50 µg/mL.
`CCc1cc2c(s1)B(O)N(S(=O)(=O)c1ccc(C)cc1)N=C2` displayed an ED50 in the assay on Escherichia coli [1] of 9 mg/kg. The MIC in the assay on Proteus mirabilis worked out at 1.25 µg/mL (≈ 3.74 µM); against Neisseria gonorrhoeae [3], 0.25 µg/mL (≈ 0.748 µM); against Klebsiella aerogenes, 25 µg/mL (≈ 74.8 µM); against Salmonella typhimurium, 1.56 µg/mL (≈ 4.67 µM); in the assay with Escherichia coli [2] it was 6.25 µg/mL (≈ 18.7 µM); with Klebsiella pneumoniae it was 1.25 µg/mL (≈ 3.74 µM). The molecule further returned a minimum inhibitory concentration (MIC) with Neisseria gonorrhoeae [4] of 0.5 µg/mL (≈ 1.5 µM).
The molecule `Cc1ccc(S(=O)(=O)N2N=Cc3c(ccn3Cc3ccccc3)B2O)cc1` yielded an ED50 in the assay on Escherichia coli [1] of more than 600 mg/kg. Further, the MIC in the assay with Proteus mirabilis is 50 µg/mL (≈ 132 µM); in the assay on Klebsiella aerogenes, more than 50 µg/mL; in the assay on Salmonella typhimurium, more than 50 µg/mL; with Escherichia coli [2], more than 50 µg/mL; against Klebsiella pneumoniae, 50 µg/mL (≈ 132 µM).
In the case of `Cc1ccc(S(=O)(=O)N2N=Cc3c(C)cccc3B2O)cc1`, the median effective dose (ED50) in the assay on Escherichia coli [1] is more than 100 mg/kg. Moreover, the minimal inhibitory concentration (MIC) against Proteus mirabilis was 5 µg/mL (≈ 15.9 µM); with Neisseria gonorrhoeae [3], 2 µg/mL (≈ 6.37 µM); against Klebsiella aerogenes it was more than 50 µg/mL; in the assay on Salmonella typhimurium, 50 µg/mL (≈ 159 µM); against Escherichia coli [2], more than 50 µg/mL; against Klebsiella pneumoniae it was 10 µg/mL (≈ 31.8 µM). The molecule further gave a minimum inhibitory concentration (MIC) against Neisseria gonorrhoeae [4] of 8 µg/mL (≈ 25.5 µM).
As to `CC(=O)Nc1ccc(S(=O)(=O)N2N=Cc3cc(C)ccc3B2O)c(Cl)c1`, in the assay with Escherichia coli [1], the ED50 worked out at 16 mg/kg. The MIC was 1.25 µg/mL (≈ 3.19 µM) with Proteus mirabilis; 0.5 µg/mL (≈ 1.28 µM) against Neisseria gonorrhoeae [3]; 25 µg/mL (≈ 63.8 µM) in the assay on Klebsiella aerogenes; 6.25 µg/mL (≈ 16 µM) in the assay on Salmonella typhimurium; 25 µg/mL (≈ 63.8 µM) against Escherichia coli [2]; 1.25 µg/mL (≈ 3.19 µM) in the assay with Klebsiella pneumoniae. For the same molecule, the MIC in the assay with Neisseria gonorrhoeae [4] was determined as 1 µg/mL (≈ 2.55 µM).
On to `Cc1ccc(S(=O)(=O)N2N=Cc3c(F)cccc3B2O)cc1`, for which the ED50 with Escherichia coli [1] stood at 5 mg/kg. The minimum inhibitory concentration (MIC) against Proteus mirabilis is 3.12 µg/mL (≈ 9.81 µM); in the assay on Neisseria gonorrhoeae [3], 2 µg/mL (≈ 6.29 µM); against Klebsiella aerogenes, more than 50 µg/mL; in the assay on Salmonella typhimurium, 25 µg/mL (≈ 78.6 µM); against Escherichia coli [2], more than 50 µg/mL; in the assay on Klebsiella pneumoniae, 25 µg/mL (≈ 78.6 µM). This molecule displayed a minimum inhibitory concentration (MIC) against Neisseria gonorrhoeae [4] of 8 µg/mL (≈ 25.1 µM).
`Cc1ccc(S(=O)(=O)N2N=Cc3c(Br)cccc3B2O)cc1` gave an ED50 in the assay with Escherichia coli [1] of more than 100 mg/kg. Also, the MIC in the assay with Salmonella typhimurium and in the assay with Escherichia coli [2] was more than 50 µg/mL each time.
Turning to `Cc1ccc(S(=O)(=O)N2N=Cc3cc(N)ccc3B2O)cc1`, the 50% effective dose (ED50) with Escherichia coli [1] was more than 300 mg/kg. Besides, the MIC against Proteus mirabilis is 50 µg/mL (≈ 159 µM); against Klebsiella aerogenes it was more than 50 µg/mL; in the assay on Salmonella typhimurium it was more than 50 µg/mL; in the assay on Escherichia coli [2], more than 50 µg/mL; against Klebsiella pneumoniae it was 50 µg/mL (≈ 159 µM).
In turn, `Cc1ccc(S(=O)(=O)N2N=Cc3ccc(N(C)C)cc3B2O)cc1` registered an ED50 with Escherichia coli [1] of 100 mg/kg. Further, the MIC in the assay with Salmonella typhimurium and in the assay on Escherichia coli [2] was more than 50 µg/mL throughout.
On to `Cc1ccc(S(=O)(=O)N2N=Cc3c(Cl)cccc3B2O)cc1`, for which the ED50 in the assay with Escherichia coli [1] was approximately 100 mg/kg. Further, the minimum inhibitory concentration (MIC) against Salmonella typhimurium and against Escherichia coli [2] was more than 50 µg/mL each time.
As for `Cc1ccc(S(=O)(=O)N2N=Cc3scc(Br)c3B2O)cc1`, the ED50 in the assay on Escherichia coli [1] is more than 300 mg/kg. The MIC against Proteus mirabilis was 50 µg/mL (≈ 130 µM); in the assay on Klebsiella aerogenes, more than 50 µg/mL; in the assay with Salmonella typhimurium, more than 50 µg/mL; against Escherichia coli [2], more than 50 µg/mL; against Klebsiella pneumoniae it was more than 50 µg/mL.
`Cc1ccc(S(=O)(=O)N2N=Cc3cc(N(C)C)ccc3B2O)cc1` showed an ED50 in the assay with Escherichia coli [1] of more than 300 mg/kg. The minimum inhibitory concentration (MIC) with Salmonella typhimurium and in the assay on Escherichia coli [2] was more than 50 µg/mL in each case.
For the molecule `CC(=O)Nc1ccc2c(c1)B(O)N(S(=O)(=O)c1ccc(C)cc1)N=C2`, the ED50 in the assay with Escherichia coli [1] was more than 300 mg/kg. For the same molecule, the minimal inhibitory concentration (MIC) in the assay on Salmonella typhimurium and against Escherichia coli [2] was more than 50 µg/mL each time.
In the case of `Cc1cc2c(s1)B(O)N(S(=O)(=O)CC(C)C)N=C2`, the ED50 in the assay on Escherichia coli [1] is 5 mg/kg. The minimum inhibitory concentration (MIC) was 1.56 µg/mL (≈ 5.45 µM) in the assay with Proteus mirabilis; 1 µg/mL (≈ 3.49 µM) with Neisseria gonorrhoeae [3]; 6.25 µg/mL (≈ 21.8 µM) in the assay with Klebsiella aerogenes; 1.56 µg/mL (≈ 5.45 µM) in the assay on Salmonella typhimurium; 6.25 µg/mL (≈ 21.8 µM) in the assay with Escherichia coli [2]; 0.78 µg/mL (≈ 2.73 µM) with Klebsiella pneumoniae. Further, inhibition of growth against Neisseria gonorrhoeae [4] (MIC) required 1 µg/mL (≈ 3.49 µM).
In turn, `Cc1ccc(S(=O)(=O)N2N=Cc3cc4c(cc3B2O)-c2ccccc2C4)cc1` yielded a 50% effective dose (ED50) in the assay on Escherichia coli [1] of more than 600 mg/kg. Moreover, the MIC was 50 µg/mL (≈ 129 µM) with Proteus mirabilis; 2 µg/mL (≈ 5.15 µM) against Neisseria gonorrhoeae [3]; more than 50 µg/mL in the assay with Klebsiella aerogenes; more than 50 µg/mL in the assay with Salmonella typhimurium; more than 50 µg/mL with Escherichia coli [2]; more than 50 µg/mL in the assay with Klebsiella pneumoniae. In the assay with Neisseria gonorrhoeae [4], this molecule had an MIC of 8 µg/mL (≈ 20.6 µM).
